Test results reported in PMC7579299 (Anti-Inflammatory & Anti-Allergy Agents in Medicinal …, 2020).
pIC50: −log10 of the molar value.

Tests used:
[1] = tested on: Human Red Blood Cell (HRBC) membrane; assay: HRBC membrane stabilization method; assay type: cell-based
Procedure, shortened: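 Human red blood cell membrane stabilization assay, run in quadruplicate with diclofenac as reference. Hemolysis in distilled water was taken as 100%. Protection was calculated as % inhibition of hemolysis = 100 × (OD control − OD sample)/OD control.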

[2] = tested on: MCF-7 (human breast cancer); assay: Anticancer MTT assay, breast cancer cells; assay type: cell-based
Procedure, shortened: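 MCF-7 cells grown in DMEM with 10% FBS, penicillin and streptomycin at 37°C in 5% CO₂. About 5000 cells/well were exposed to test compound at 50-500 µg/mL (1 mg/ml DMSO working solution, 0.45-micron filtered) for 24, 48 or 72 h. MTT was added for 2 h, then lysis buffer for 4 h, and A570 was read. Viability = mean OD/control OD × 100.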

O=C(O)Cc1ccccc1Nc1c(Cl)cccc1Cl [Diclofenac]
pIC50 ([1]; Homo sapiens, Erythrocyte, read-out: HRBC membrane protection IC50): 6.82
HRBC membrane average protection ([1]; n=4): 82.15%

COc1cccc2c1C(=O)c1c(O)c3c(c(O)c1C2=O)C[C@@](O)(C(=O)CO)C[C@@H]3O[C@H]1C[C@H](N)[C@H](O)[C@H](C)O1 [Doxorubicin]
Relative percentage activity (anticancer) [2]: 89.47 ± 2.87%
